Key:
[1] = target: T1, Alpha-1D adrenergic receptor (Rattus norvegicus) (UniProt P23944); test: Fraction involved in salt bridge interactions with Asp3:11 part of the alpha-1D adrenergic receptor
T1 sequence (whole entry): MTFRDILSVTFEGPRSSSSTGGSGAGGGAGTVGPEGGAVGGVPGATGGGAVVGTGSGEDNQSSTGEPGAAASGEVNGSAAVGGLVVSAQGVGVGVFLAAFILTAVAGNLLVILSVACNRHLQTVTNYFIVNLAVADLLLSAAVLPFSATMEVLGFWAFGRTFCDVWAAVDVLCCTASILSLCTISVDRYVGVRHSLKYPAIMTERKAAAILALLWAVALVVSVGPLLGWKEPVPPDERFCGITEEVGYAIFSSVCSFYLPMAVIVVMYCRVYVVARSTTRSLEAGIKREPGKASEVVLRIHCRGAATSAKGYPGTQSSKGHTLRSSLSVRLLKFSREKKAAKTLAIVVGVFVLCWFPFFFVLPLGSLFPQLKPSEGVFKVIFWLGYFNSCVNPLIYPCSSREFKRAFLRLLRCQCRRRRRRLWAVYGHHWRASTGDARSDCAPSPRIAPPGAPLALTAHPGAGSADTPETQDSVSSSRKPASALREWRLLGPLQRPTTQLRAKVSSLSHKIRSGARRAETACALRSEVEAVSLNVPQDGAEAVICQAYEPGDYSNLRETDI
Method in brief: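 Comparative models were built on a rhodopsin template and refined by energy minimization and MD. Docking used MCSS, and the value is the fraction of substituted phenylpiperazines forming a salt bridge with receptor Asp3:11.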

[2] = target: T2, 5-hydroxytryptamine receptor 1A (Homo sapiens, UniProt P08908); test: Binding affinity to human 5-hydroxytryptamine 1A receptor was measured using [3H]-8-hydroxy-2-(di-n-propylamine) tetraline [3H]8-OH-DPAT) as radioligand
T2 sequence (P08908 whole entry): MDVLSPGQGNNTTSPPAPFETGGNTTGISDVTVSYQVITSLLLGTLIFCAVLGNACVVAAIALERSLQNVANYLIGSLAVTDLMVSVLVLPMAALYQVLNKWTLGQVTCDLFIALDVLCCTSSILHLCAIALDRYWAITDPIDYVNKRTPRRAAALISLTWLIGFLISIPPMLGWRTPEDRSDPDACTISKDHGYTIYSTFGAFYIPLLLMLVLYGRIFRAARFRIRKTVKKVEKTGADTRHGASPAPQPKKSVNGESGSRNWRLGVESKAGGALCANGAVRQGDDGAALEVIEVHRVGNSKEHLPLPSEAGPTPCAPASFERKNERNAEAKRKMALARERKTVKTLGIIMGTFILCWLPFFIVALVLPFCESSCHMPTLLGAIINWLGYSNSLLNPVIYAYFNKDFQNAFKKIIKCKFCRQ

[3] = target: T3, Alpha-1A adrenergic receptor (Rattus norvegicus) (UniProt P43140); conditions: Vas deferens
T3 sequence (whole entry): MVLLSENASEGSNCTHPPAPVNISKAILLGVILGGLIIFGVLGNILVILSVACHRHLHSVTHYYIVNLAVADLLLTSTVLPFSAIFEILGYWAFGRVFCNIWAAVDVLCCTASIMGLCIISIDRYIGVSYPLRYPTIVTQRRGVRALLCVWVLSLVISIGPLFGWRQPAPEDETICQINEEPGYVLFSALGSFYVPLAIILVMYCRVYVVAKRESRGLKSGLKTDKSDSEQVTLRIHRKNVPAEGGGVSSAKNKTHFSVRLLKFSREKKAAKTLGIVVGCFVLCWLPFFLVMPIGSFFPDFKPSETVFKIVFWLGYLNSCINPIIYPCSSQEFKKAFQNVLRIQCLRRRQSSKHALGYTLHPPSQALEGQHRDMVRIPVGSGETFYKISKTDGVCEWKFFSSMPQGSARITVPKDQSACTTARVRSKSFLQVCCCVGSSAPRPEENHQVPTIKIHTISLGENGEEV

[4] = target: T1, Alpha-1D adrenergic receptor (Rattus norvegicus); conditions: Aorta
[5] = target: Alpha-1D adrenergic receptor (Homo sapiens) (UniProt P25100); test: Binding affinity to the adrenergic receptor alpha-1D of cloned human receptor
[6] = target: Alpha-1A adrenergic receptor (Homo sapiens) (UniProt P35348); test: In vitro binding affinity towards alpha-1A adrenergic receptor through displacement of [3H]prazosin in cloned human receptor.

Row | Structure (SMILES) | Activity [1] | Ki [2] | pKB [3] | pKB [4] | Ki [5] | Ki [6]
1 | O=C1CC2(CCCC2)CCN1CCN1CCN(c2cc(Cl)ccc2Cl)CC1 | – | – | 7 | 8.89 | 0.11 nM | –
2 | O=C1CC2(CCCC2)CC(=O)N1CCCN1CCN(c2cc(Cl)ccc2Cl)CC1 | – | 401 nM | – | – | 1.72 nM | 2.85 nM
3 | O=C1CC2(C=CN1CCN1CCN(c3ccccc3Cl)CC1)CCCC2 | – | 9.38 nM | – | – | 0.84 nM | 53.9 nM
4 | O=C1CC2(CCCC2)CC(=O)N1CCN1CCN(c2cc(Cl)ccc2Cl)CC1 | 0.4 | – | – | 8.99 | 0.13 nM | –
5 | O=C1CC2(CCCC2)CC(=O)N1CCN1CCC(c2ccccc2Cl)CC1 | – | 5.25 nM | – | – | 1.11 nM | 2.01 nM
6 | Clc1ccccc1N1CCN(CCN2CCC3(CCCC3)CC2)CC1 | – | 85.4 nM | – | – | 8.74 nM | > 1000 nM
7 | O=C1CC2(CCCC2)CC(=O)N1CCCCN1CCN(c2cc(Cl)ccc2Cl)CC1 | – | 26.1 nM | – | – | 0.67 nM | 1.81 nM
8 | COc1ccccc1OCCN(C)CCN1C(=O)CC2(CCCC2)CC1=O | – | 259 nM | – | – | 18.2 nM | > 1000 nM

More lines, now with the values ahead:

Row | Activity [1] | Ki [2] | pKB [3] | pKB [4] | Ki [5] | Ki [6] | Structure (SMILES)
9 | 0.3 | 0.8 nM | – | – | – | – | COc1ccccc1N1CCN(CCN2C(=O)CC3(CCCC3)CC2=O)CC1 [BMY-7378]
10 | – | 5.37 nM | – | – | 0.93 nM | 214 nM | N#Cc1ccccc1N1CCN(CCN2C(=O)CC3(CCCC3)CC2=O)CC1
11 | – | 1.29 nM | – | – | 1.6 nM | 376 nM | O=C1CC2(CCCC2)CC(=O)N1CCN1CCN(c2ccccc2Br)CC1
12 | – | 25.4 nM | – | – | 2.16 nM | 584 nM | Cc1ccccc1N1CCN(CCN2C(=O)CC3(CCCC3)CC2=O)CC1
13 | – | 0.54 nM | – | – | 2.9 nM | 3.54 nM | CC(C)Oc1ccccc1N1CCN(CCN2C(=O)CC3(CCCC3)CC2=O)CC1
14 | – | 1.2 nM | – | – | 1.34 nM | 10.9 nM | O=C1CC2(CCCC2)CC(=O)N1CCN1CCN(c2ccccc2C2CC2)CC1
15 | – | 0.34 nM | – | – | 1.38 nM | 295 nM | O=C1CC2(CCCC2)CC(=O)N1CCN1CCCN(c2ccccc2Cl)CC1
16 | – | 35.7 nM | – | – | 4.32 nM | 3350 nM | O=C1CC2(CCCC2)CC(=O)N1CCN1CCN(c2ccccc2)CC1
